Test results taken from ChEMBL document CHEMBL4038284, “Synthesis of novel quinoline-based 4,5-dihydro-1H-pyrazoles as potential anticancer, antifungal, antibacterial and antiprotozoal agents” (Eur J Med Chem, 2017).
Values after ≈ are worked out from the molar mass of the structure shown.

Tests used:
Candida albicans [1] = assay: Growth inhibition of Candida albicans ATCC 10231 at 15.62 ug/ml incubated for 48 hrs under dark condition by broth microdilution method relative to control; type: functional; details: ATCC 10231, 48 h, read-out: GI
Method in brief: (§1)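 CLSI M27-A3 broth microdilution in RPMI-1640, DMSO ≤1%. Inoculum 1-5 × 10^3 CFU/mL. Incubated 48 h at 30 °C, dark. % inhibition = 100 − (OD405 test − sterility control)/(OD405 growth control − sterility control), with growth and sterility control wells. Triplicate.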

Candida albicans [2] = assay: Growth inhibition of Candida albicans ATCC 10231 at 31.25 ug/ml incubated for 48 hrs under dark condition by broth microdilution method relative to control; type: functional; details: ATCC 10231, 48 h, read-out: GI; method in brief: as §1
Trypanosoma cruzi = assay: Antitrypanosomal activity against Trypanosoma cruzi Tulahuen intracellular amastigote harboring LacZ infected in human U937 cells after 72 hrs by CPRG/Nonidet reagent based spectrophotometric method; type: functional, cell-based; details: U-937, 72 h
Method in brief: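 U-937 cells at 2.5 × 10^5 cells/mL in RPMI-1640 with 10% serum and 0.1 µg/mL PMA were infected with β-galactosidase-transfected Tulahuen epimastigotes at 5 parasites per cell. Infected cells were exposed to 50, 12.5, 3.125 and 0.78 µg/mL for 72 h. CPRG (100 uM) and 0.1% Nonidet P-40 were added for 3 h, read at 570 nm. EC50 by Probit. Triplicate, at least two experiments; benznidazole as reference.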

Cryptococcus neoformans [3] = assay: Growth inhibition of Cryptococcus neoformans ATCC 32264 at 62.5 ug/ml incubated for 48 hrs under dark condition by broth microdilution method relative to control; type: functional; details: ATCC 32264, 48 h, read-out: GI; method in brief: as §1
Escherichia coli = assay: Antibacterial activity against Escherichia coli ATCC 25922 after 24 hrs by resazurin dye based microdilution assay; type: functional; details: ATCC 25922, 24 h
Method in brief: (§2)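 MIC taken as the lowest concentration giving visible inhibition and/or by resazurin (1 mg/mL). Gentamicin was the control. Run in duplicate, repeated at least three times.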

Leishmania panamensis = assay: Antileshmanial activity against EpiR/GFP fused Leishmania panamensis MHOM/CO/87/UA140 intracellular amastigotes infected in human […] cells after 72 hrs by flow cytometric method; type: functional, cell-based; details: MHOM/CO/87/UA140, 72 h
Method in brief: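 PMA-treated U-937 cells (3 × 10^5 cells/mL) infected with stationary-phase GFP L. panamensis promastigotes (15:1), 3 h at 34 °C, then washed. After 24 h, compounds added at 50, 12.5, 3.125 and 0.78 µg/mL for 72 h at 37 °C. EC50 by Probit; triplicate, two experiments.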

U-937 = assay: Cytotoxicity against human U937 cells after 72 hrs by MTT assay; type: cell-based; details: u-937, 72 h
Method in brief: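 Exponentially growing U-937 at 1 × 10^5 cells/mL in RPMI-1640 with 10% FBS were exposed to 200, 50, 12.5 and 3.125 µg/mL for 72 h at 37 °C, 5% CO2. MTT for 3 h, stopped with isopropanol/SDS, formazan read at 570 nm, blank-corrected. LC50 by Probit from % viability against untreated cells. Triplicate, at least two independent experiments.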

Candida albicans [4] = assay: Growth inhibition of Candida albicans ATCC 10231 at 125 ug/ml incubated for 48 hrs under dark condition by broth microdilution method relative to control; type: functional; details: ATCC 10231, 48 h, read-out: GI; method in brief: as §1
Staphylococcus aureus [5] = assay: Antibacterial activity against methicillin-sensitive Staphylococcus aureus ATCC 25923 after 24 hrs by resazurin dye based microdilution assay; type: functional; details: ATCC 25923, 24 h; method in brief: as §2
Cryptococcus neoformans [6] = assay: Growth inhibition of Cryptococcus neoformans ATCC 32264 at 125 ug/ml incubated for 48 hrs under dark condition by broth microdilution method relative to control; type: functional; details: ATCC 32264, 48 h, read-out: GI; method in brief: as §1
Cryptococcus neoformans [7] = assay: Growth inhibition of Cryptococcus neoformans ATCC 32264 at 15.62 ug/ml incubated for 48 hrs under dark condition by broth microdilution method relative to control; type: functional; details: ATCC 32264, 48 h, read-out: GI; method in brief: as §1
Candida albicans [8] = assay: Growth inhibition of Candida albicans ATCC 10231 at 3.4 ug/ml incubated for 48 hrs under dark condition by broth microdilution method relative to control; type: functional; details: ATCC 10231, 48 h, read-out: GI
Plasmodium falciparum = assay: Antiplasmodial activity against chloroquine-sensitive Plasmodium falciparum 3D7 assessed as reduction in parasitic LDH activity after 48 hrs by Malstat reagent based […] method; type: functional; details: 3D7, 48 h
Method in brief: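 Unsynchronized P. falciparum 3D7 at 0.5% parasitemia and 1% hematocrit in RPMI with 3% Albumax II. Exposed to 100, 25, 6.25 and 1.56 µg/mL for 48 h at 37 °C under 90% N2/5% CO2/5% O2. After three freeze-thaw cycles, LDH measured with Malstat and NBT/PES, 1 h in the dark, read at 650 nm. IC50 by Probit; triplicate, ≥2 experiments.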

Staphylococcus aureus [9] = assay: Antibacterial activity against methicillin-resistant Staphylococcus aureus ATCC 43300 after 24 hrs by resazurin dye based microdilution assay; type: functional; details: ATCC 43300, 24 h
Method in brief: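 Broth microdilution in Mueller Hinton broth, inoculum 5 × 10^5 – 8 × 10^5. Compound stocks diluted in MHB with 5% DMSO and 0.1% Tween 80. Incubation 24 h at 35-37 °C. MIC is the lowest concentration with visible growth inhibition and/or by resazurin (1 mg/mL) read-out. Gentamicin as control. Run in duplicate, replicated at least three times.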

Neisseria gonorrhoeae = assay: Antibacterial activity against beta lactamase positive Neisseria gonorrhoeae ATCC 31426 by oxidase test; type: functional
Method in brief: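 Agar dilution MIC on GC agar with 1% isovitalex containing increasing compound concentrations. Plates inoculated with about 1×10^4 CFU (5 µL). MIC is the lowest concentration that inhibited growth, with growth confirmed by oxidase test. Run in duplicate, repeated at least three times.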

Cryptococcus neoformans [10] = assay: Growth inhibition of Cryptococcus neoformans ATCC 32264 at 3.4 ug/ml incubated for 48 hrs under dark condition by broth microdilution method relative to control; type: functional; details: ATCC 32264, 48 h, read-out: GI
Candida albicans [11] = assay: Growth inhibition of Candida albicans ATCC 10231 at 62.5 ug/ml incubated for 48 hrs under dark condition by broth microdilution method relative to control; type: functional; details: ATCC 10231, 48 h, read-out: GI; method in brief: as §1
Cryptococcus neoformans [12] = assay: Growth inhibition of Cryptococcus neoformans ATCC 32264 at 7.8 ug/ml incubated for 48 hrs under dark condition by broth microdilution method relative to control; type: functional; details: ATCC 32264, 48 h, read-out: GI; method in brief: as §1
Staphylococcus aureus [13] = assay: Antibacterial activity against vancomycin-intermediate Staphylococcus aureus after 24 hrs by resazurin dye based microdilution assay; type: functional; method in brief: as §2
Cryptococcus neoformans [14] = assay: Growth inhibition of Cryptococcus neoformans ATCC 32264 at 250 ug/ml incubated for 48 hrs under dark condition by broth microdilution method relative to control; type: functional; details: ATCC 32264, 48 h, read-out: GI; method in brief: as §1
Pseudomonas aeruginosa = assay: Antibacterial activity against Pseudomonas aeruginosa ATCC 27853 after 24 hrs by resazurin dye based microdilution assay; type: functional; details: ATCC 27853, 24 h; method in brief: as §2
Candida albicans [15] = assay: Antifungal activity against Candida albicans ATCC 10231 incubated for 48 hrs under dark condition by broth microdilution method; type: functional; details: ATCC 10231, 48 h
Method in brief: (§3)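 CLSI M27-A3 broth microdilution in RPMI-1640, DMSO ≤1%, compounds at 250-0.98 µg/mL final. Inoculum 1-5 × 10^3 CFU/mL. Incubated 48 h at 30 °C in a moist dark chamber, read at OD405. MIC80 and MIC50 taken from % inhibition dose-response curves (mean ± SEM, triplicate). Amphotericin B was the positive control.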

Candida albicans [16] = assay: Growth inhibition of Candida albicans ATCC 10231 at 7.8 ug/ml incubated for 48 hrs under dark condition by broth microdilution method relative to control; type: functional; details: ATCC 10231, 48 h, read-out: GI; method in brief: as §1
Candida albicans [17] = assay: Growth inhibition of Candida albicans ATCC 10231 at 250 ug/ml incubated for 48 hrs under dark condition by broth microdilution method relative to control; type: functional; details: ATCC 10231, 48 h, read-out: GI; method in brief: as §1
Cryptococcus neoformans [18] = assay: Antifungal activity against Cryptococcus neoformans ATCC 32264 incubated for 48 hrs under dark condition by broth microdilution method; type: functional; details: ATCC 32264, 48 h; method in brief: as §3
Klebsiella pneumoniae [19] = assay: Antibacterial activity against carbapenemase positive Klebsiella pneumoniae BAA 1705 after 24 hrs by resazurin dye based microdilution assay; type: functional; details: BAA 1705, 24 h; method in brief: as §2
Cryptococcus neoformans [20] = assay: Growth inhibition of Cryptococcus neoformans ATCC 32264 at 31.25 ug/ml incubated for 48 hrs under dark condition by broth microdilution method relative to control; type: functional; details: ATCC 32264, 48 h, read-out: GI; method in brief: as §1
Klebsiella pneumoniae [21] = assay: Antibacterial activity against ESBL positive Klebsiella pneumoniae ATCC 700603 after 24 hrs by resazurin dye based microdilution assay; type: functional; details: Klebsiella pneumoniae, 700603, 24 h; method in brief: as §2

In the case of `Clc1cc(Cl)cc(N2N=C(c3ccccc3)CC2c2cccc(Nc3ccnc4cc(Cl)ccc34)c2)c1` (stereo not given), the inhibition of growth at 15.62 µg/mL (Candida albicans [1]) is reported as 0%, the inhibition of growth at 31.25 µg/mL (Candida albicans [2]) is reported as 0% and the EC50 (Trypanosoma cruzi) is reported as 32.6 µg/mL (≈ 60 µM). The inhibition of growth at 62.5 µg/mL (Cryptococcus neoformans [3]) was 3.07%, the MIC (Escherichia coli) was greater than 1000 µg/mL and the EC50 (Leishmania panamensis) was 17.8 µg/mL (≈ 32.8 µM). For the same compound, the LC50 (U-937) was greater than 200 µg/mL, the inhibition of growth at 125 µg/mL (Candida albicans [4]) was 2.17% and the MIC (Staphylococcus aureus [5]) was greater than 1000 µg/mL. The inhibition of growth at 125 µg/mL (Cryptococcus neoformans [6]) was 3.29%, the inhibition of growth at 15.62 µg/mL (Cryptococcus neoformans [7]) was 1.36% and the inhibition of growth at 3.4 µg/mL (Candida albicans [8]) was 0%. It also gave an EC50 (Plasmodium falciparum) of 12.5 µg/mL (≈ 23.1 µM), an MIC (Staphylococcus aureus [9]) greater than 1000 µg/mL and an MIC (Neisseria gonorrhoeae) greater than 1000 µg/mL. It also gave an inhibition of growth at 3.4 µg/mL (Cryptococcus neoformans [10]) of 0%, an inhibition of growth at 62.5 µg/mL (Candida albicans [11]) of 0% and an inhibition of growth at 7.8 µg/mL (Cryptococcus neoformans [12]) of 0%. For the same compound, the MIC (Staphylococcus aureus [13]) was greater than 1000 µg/mL, the inhibition of growth at 250 µg/mL (Cryptococcus neoformans [14]) was 7.5% and the MIC (Pseudomonas aeruginosa) was greater than 1000 µg/mL. The MIC50 (Candida albicans [15]) was no less than 250 µg/mL, the MIC80 (Candida albicans [15]) was no less than 250 µg/mL and the inhibition of growth at 7.8 µg/mL (Candida albicans [16]) was 0%. The inhibition of growth at 250 µg/mL (Candida albicans [17]) was 11.2%, the MIC50 (Cryptococcus neoformans [18]) was no less than 250 µg/mL and the MIC80 (Cryptococcus neoformans [18]) was no less than 250 µg/mL. It also gave an MIC (Klebsiella pneumoniae [19]) greater than 1000 µg/mL, an inhibition of growth at 31.25 µg/mL (Cryptococcus neoformans [20]) of 2.16% and an MIC (Klebsiella pneumoniae [21]) greater than 1000 µg/mL.
